Assay outcomes deposited in PubChem BioAssay by several laboratories.
Most compounds without a hit are left out; they make up all but 5.1% or so of the library.
STAT1 inh: STAT1 signaling inhibitors, primary screen, cell-based, HTS, luciferase reporter. NIH 3T3 STAT1-luciferase reporter, IFN-gamma, luminescence. inhibition, % at 5.5 µM. 200,000 compounds, 0.35% hits;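 active means inhibition above a set limit, the mean inhibition across all tested compounds plus 3 SD, cut at about 34% in these data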
NF-kB neuron act: activators of NF-kB expression in neurons, primary screen, cell-based, HTS | human neuronal cells, NF-kB reporter expression; hits give high values | 190,000 compounds, 1.6% hits | fold change at 12.5 µM; in the data active means fold change above about 3.3
APP 5'UTR act: activators of APP 5'UTR luciferase reporter, primary screen, SH-SY5Y cells; SH-SY5Y APP 5'UTR luciferase reporter, luminescence; zero percent = DMSO vehicle wells; activation, % at 2 µM; 190,000 compounds, 1% hits;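 active means activation above a set limit, based on mean plus 3 SD of controls, cut at about 140% in these data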
STAT1 activator: STAT1 signaling activators, primary screen, cell-based, HTS, luciferase reporter; NIH 3T3 STAT1-luciferase reporter, IFN-gamma, luminescence; 100% = IFN-gamma alone, no compound; activation (% of control), % at 5.5 µM; 200,000 compounds, 2.6% hits; AID 932, 2007;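 active means activation above the screen-wide mean activation plus 3 SD, cut at about 130% in these data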
STAT3 inh: IL-6 driven STAT3 reporter inhibitors, primary screen, U3A cells, luciferase, luminescence, MLSCN library. IL-6 STAT3-luciferase reporter; host cell line lacks STAT1. inhibition, % at 5.5 µM. 190,000 compounds, 0.89% hits. AID 862, 2007;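 active means inhibition above the mean inhibition across all screened compounds plus 3 SD, cut at about 44% in these data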
STAT3 act: IL-6 driven STAT3 reporter potentiators, primary screen, U3A cells, luciferase, luminescence, MLSCN library; activation (% of control), % at 5.6 µM; 190,000 compounds, 0.91% hits; AID 871, 2007; IL-6 STAT3-luciferase reporter; 100% = signal with IL-6 EC80 alone;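 active means activation above the screen-wide mean of compound activation plus 3 SD, cut at about 130% in these data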
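Test system: human U3A cells carrying STAT3-luciferase construct; control set: IL-6-only wells as 100% reference; timing: compound pre-incubation 1 h before IL-6, then 6 h stimulation at 37 °C; also added: IL-6 stimulus at 33 ng/mL final; evaluation: % activation versus median of IL-6-stimulated wells; detection: reporter luminescence signal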
Each line names hits and unclear results; the compound was inactive in the other large screens.

CC(=O)c1sc(NC(=O)C2(F)C(F)(F)C(F)(F)C(F)(F)C(F)(F)C2(F)F)nc1C	STAT1 inh 37.4, STAT3 inh 58.4
Cc1ccc2nc(-c3ccc(NC(=O)CN4CCN(C(=O)c5ccco5)CC4)cc3)sc2c1	NF-kB neuron act 4.36, APP 5'UTR act 148.8
Nc1cc(=O)[nH]c(SC/C=C/c2ccccc2)n1	none
O=C(C1CCCO1)N1CCN(C(=S)Nc2ccc(Cl)cc2)CC1 (stereo not given)	none
COc1cccc(-c2noc(-c3ccc4c(c3)OCO4)n2)c1	STAT1 inh 41, NF-kB neuron act 5.7, APP 5'UTR act 159, STAT3 inh 72
COC(=O)c1ccccc1NC(=O)C(C)Oc1ccccc1 (stereo not given)	none
COc1ccccc1NC(=S)N1CCN(c2nc(-c3ccccc3)cs2)CC1	none
S=C(c1ccc(-c2cccc(Cl)c2)o1)N1CCOCC1	NF-kB neuron act 5.7, APP 5'UTR act 141
Cc1ccc(C)c(C(=O)CSc2nnnn2C(C)C)c1	none
O=C(c1cc(COc2ccc3ncccc3c2)on1)N1CCCC(O)C1 (stereo not given)	none
CC(=NCc1ccco1)c1c(C)[nH]n(-c2nc3ccccc3s2)c1=O	APP 5'UTR act 153
CC(=O)Oc1ccc(N2C(=O)C3C4C=CC(C5CC45)C3C2=O)cc1[N+](=O)[O-] (stereo not given)	none
N/C(=N\OC(=O)c1ccc(F)cc1)c1ccc(Br)cc1	none
CC1CCCCN1C(=S)NCc1ccco1 (stereo not given)	none
COc1ccc(-c2cc(C(F)F)n3ncc(C(=O)Nc4cccc(S(=O)(=O)N5CCOCC5)c4)c3n2)cc1	none
Cc1cccc(-n2ncc3c(N4CCCc5ccccc54)ncnc32)c1	STAT1 activator 141
COc1ccc2nc(N=Nc3ccc(N(C)C)cc3)sc2c1	STAT1 inh 53, STAT3 inh 44
COc1ccccc1C(=O)Nc1ccc(N2CCCCC2)cc1	NF-kB neuron act 4.9, APP 5'UTR act 168, STAT1 activator 140, STAT3 act 151
Cc1cc(C(=O)CSc2nnnn2C)c(C)n1C1CC1	none
CC(C)Oc1cccc(C(=O)NC(=S)Nc2ccccc2)c1	STAT1 activator 144.6
CC(=O)N1CCc2cc(S(=O)(=O)NCCC3=CCCCC3)ccc21	STAT3 inh 65 (no result: NF-kB neuron act)
CCOC(=O)Cc1ccc(NC(=O)c2ccc(C(C)(C)C)cc2)cc1	STAT1 inh 38, STAT3 inh 96
N#Cc1c(NC(=S)NC(=O)c2ccccc2)sc2c1CCCC2	none
Cc1cc(NCCN2CCOCC2)n2ncc(-c3ccc(Cl)cc3)c2n1	none (no result: NF-kB neuron act)
CCOC(=O)c1ccc(-c2ccc(/C=C(\C#N)C(=O)NCC3CCCO3)o2)cc1 (stereo not given)	STAT3 act 135
COC(=O)Cn1c(C)nc2c(sc3nc(C)cc(C)c32)c1=O	STAT1 activator 141
Cc1ccc2c(c1)c1ncnc(N3CCC4(CC3)OCCO4)c1n2C	STAT3 act 135
COC(=O)C1(O)CC(C(C)C)=NN1C(=O)c1ccccc1 (stereo not given)	none
COc1ccc(-c2cn3c(C)c(C(=O)NCCN4CCOCC4)sc3n2)cc1	none
COCC(C)NC(=O)c1noc2c1CCc1cc(OC)ccc1-2 (stereo not given)	none
O=C(CN1C(=O)C2C3c4ccccc4C(c4ccccc43)C2C1=O)Nc1cccc(C(=O)O)c1 (stereo not given)	none
COc1ccc(/C=N/NC(=O)c2nonc2C)cc1	STAT1 activator 129
C=CCN=c1scc(-c2ccccc2)n1/N=C/c1ccccn1	NF-kB neuron act 7.47, STAT1 activator 214.7
CCOC(=O)c1ccc(NC(=O)C(C)Sc2nc(O)c(-c3ccccc3)c(=O)[nH]2)cc1 (stereo not given)	none
COc1ccc(N2C(=O)C(CC(N)=O)N(NC(=O)c3cccc(OC)c3)C2=S)cc1 (stereo not given)	none
NC(=O)c1ccc(N=Nc2c(-c3ccccc3)[nH]n(-c3ccccc3)c2=O)cc1	none
COc1ccc2cc(C(N)=O)c(=Nc3ccc(C)cc3)oc2c1	STAT1 activator 138
O=C(O)COCC(=O)Nc1ccc(-n2cnnn2)cc1	none
Cc1sc2c(c1C)C(=O)NC(c1cccc(O)c1)N2 (stereo not given)	STAT3 act 144
Clc1cccc(-c2ccc(CNCCCN3CCOCC3)o2)c1	none
N=c1c2c(n(Cc3ccc(F)cc3)c3c1CCC3)CCC2	none
COc1ccc(/C=N/Nc2ncnc3sc4c(c23)CCCC4)cc1OC	none
Cc1ccccc1N=C1Nc2ccccc2CS1	NF-kB neuron act 4.6
Cn1c(N)c(S(=O)(=O)N2CCN(c3ccccc3)CC2)c(=O)n(C)c1=O	none
C(=N\NC1=Nc2cccc3cccc1c23)/c1ccccn1	NF-kB neuron act 6.2, STAT1 activator 182.1, STAT3 act 157.0
NC(=S)Nc1nc2ccccc2s1	STAT1 activator 134, STAT3 act 155
COc1ccc(-c2cc(-c3ccccc3)n[nH]2)c(O)c1	NF-kB neuron act 7.9, APP 5'UTR act 190
COC(=O)Cc1ccc(NC(=O)c2ccc(C(C)(C)C)cc2)cc1	STAT1 inh 44, STAT3 inh 85
CNc1ncc(C(=O)c2ccc(Cl)cc2)s1	NF-kB neuron act 4
Oc1ccc(/C=N/Nc2cccc3cccnc23)c(O)c1	NF-kB neuron act 11
CCOc1ccc(C(=O)Nc2ccc3c(c2)OCCO3)cc1[N+](=O)[O-]	none
CC1=NN(C(=O)c2csc(C(C)C)c2)C(O)(C(F)(F)F)C1 (stereo not given)	none
CC(=O)c1sc2nc(-c3cccs3)ccc2c1N	none
CC(=O)c1c(C(C)=O)c(C)n(C2CCCCC2)c1C	none
NS(=O)(=O)c1ccc(N=Nc2c(O)ccc3ccccc23)cc1	STAT1 activator 132.5
Cc1cccc(/C(N)=N/OC(=O)c2ccc(Br)o2)c1	STAT1 activator 132
Cc1cnc(NC(=O)CSc2ccccc2)s1	none
Cc1ccc(NC(=O)/C=C/c2ccco2)nc1	STAT1 activator 147
N#Cc1c(C#N)c(-c2ccccc2)n(-c2ccc(C(=O)O)cc2)c1N	none
CCC(=O)Nc1cnc(NC(=O)c2cccc(F)c2)cc1C	STAT1 activator 142.2
COc1ccc2cnn(CCOc3ccccc3)c(=O)c2c1OC	NF-kB neuron act 3.6, APP 5'UTR act 176, STAT1 activator 146
O=C(O)/C=C/C(=O)Nc1ccccc1-c1ccccc1NC(=O)/C=C/C(=O)O	none (no result: APP 5'UTR act)
Cc1occc1C(=O)Nc1ccc2c(c1)OCCO2	STAT1 activator 131
COc1ccccc1N=CC1=C(O)CC(c2ccccc2)CC1=O (stereo not given)	none
Fc1ccc(NC(=S)N/N=C/c2ccc(F)c(F)c2)c(F)c1	none
C[n+]1c(/C=C/c2ccc3c(c2)OCO3)ccc2ccccc21	APP 5'UTR act 185.0
Cc1cccc(NC(=O)c2cc(=O)c3ccccc3o2)n1	STAT1 activator 134.1
O=C(Nc1ccccc1C(=O)OCC(=O)c1c[nH]c2ccccc12)c1ccco1	none
